MEKK2mut PB1 HTS – MEK5 binding signal on mutant MEKK2 PB1, primary screen, biochemical, multiplex bead flow cytometry, Alexa488-MEK5; percent response, % at 10 µM; 290,000 tested, 0.35% active; Alexa488-MEK5 binding to MEKK2 mutant; AID 1530, 2009; in the data active means percent response above about 24%, passing the limit was not always enough
MEKK2wt PB1 HTS – modulators of MEK5 binding to wildtype MEKK2, primary screen, biochemical, multiplex bead flow cytometry, Alexa488-MEK5 | binding response (% of control), % at 10 µM | 290,000 tested, 1.1% active | Mitogen-activated protein kinase kinase kinase 2 (Homo sapiens), Q9Y2U5 | Alexa488-MEK5 binding to MEKK2 WT; actives lie on both sides; in the data active means binding response below about 67% or above about 130%
Lipid droplet – inhibitors of hepatocyte lipid droplet formation, primary screen, imaging, high-throughput imaging, BODIPY stain. AML12 mouse hepatocytes, oleate lipid droplets. inhibition, % at 6.5 µM. 240,000 tested, 0.4% active;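 active means lipid droplet intensity inhibited by at least 50%, with more than 500 cells counted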
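Assay system: AML12 mouse liver cells | Compound dosing: One dose, 6.5 µM compound | Read-out basis: Droplet intensity reduction, % inhibition | Measured by: Fluorescence imaging, 20x objective, two fields per well | Schedule: Overnight treatment with compound plus oleate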
MEKK3 PB1 HTS – modulators of MEKK3-MEK5 PB1 binding, primary screen, biochemical, wildtype MEKK3, multiplex bead flow cytometry, Alexa488-MEK5. Mitogen-activated protein kinase kinase kinase 3 (Homo sapiens), Q99759. bead-based flow cytometry, Alexa488-MEK5 binding to MEKK3; actives lie on both sides; 0 = blocked by unlabeled MEK5, 100 = vehicle. binding response (% of control), % at 10 µM. 290,000 tested, 1.4% active. AID 1529, 2009;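 active means binding response more than 3 SD above or below the average of its plate-row segment, actives on both sides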;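 further: Alexa488 bead fluorescence after subtracting the streptavidin-only scavenger bead signal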
Target sequence (Q99759 whole entry, looked up): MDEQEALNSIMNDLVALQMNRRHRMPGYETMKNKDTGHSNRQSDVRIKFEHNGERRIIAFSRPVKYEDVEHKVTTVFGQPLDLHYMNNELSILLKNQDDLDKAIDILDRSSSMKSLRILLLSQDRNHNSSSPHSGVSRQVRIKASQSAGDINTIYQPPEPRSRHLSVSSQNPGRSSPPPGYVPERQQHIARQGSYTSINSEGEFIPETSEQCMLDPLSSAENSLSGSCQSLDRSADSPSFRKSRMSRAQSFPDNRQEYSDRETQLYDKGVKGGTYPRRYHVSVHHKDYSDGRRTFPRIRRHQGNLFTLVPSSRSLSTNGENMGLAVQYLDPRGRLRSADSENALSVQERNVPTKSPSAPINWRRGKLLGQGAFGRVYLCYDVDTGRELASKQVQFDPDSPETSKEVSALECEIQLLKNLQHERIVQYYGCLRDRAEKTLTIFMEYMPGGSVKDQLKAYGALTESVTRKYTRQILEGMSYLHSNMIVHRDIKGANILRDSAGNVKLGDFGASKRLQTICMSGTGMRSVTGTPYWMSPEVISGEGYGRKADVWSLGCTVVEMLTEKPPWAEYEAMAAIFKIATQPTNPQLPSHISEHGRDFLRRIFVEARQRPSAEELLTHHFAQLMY
MEKK2wt confirm – modulators of MEK5 binding to wildtype MEKK2, confirmation, biochemical, single concentration, multiplex bead flow cytometry | 5,900 tested, 2.4% active | binding response (% of control), % at 10 µM | shares compounds with MEKK3 PB1 HTS | Alexa488-MEK5 binding to MEKK2 WT; actives lie on both sides; in the data active means binding response below about 16% or above about 210%; inactive means in between
MEKK2mut-MEK5 – mutant MEKK2 PB1-MEK5 binding signal retest – biochemical, single concentration, multiplex bead flow cytometry, confirmation; shares compounds with MEKK3 PB1 HTS; Alexa488-MEK5 binding to MEKK2 mutant; percent response, % at 10 µM; 5,900 tested, 2% active; AID 1893, 2009; in the data active means percent response mostly above about 71%, no sharp cut-off; inactive means mostly below about 38%;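 further: higher means compound restores mutant binding toward wildtype level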
MEKK3-MEK5 inh – MEKK3 wild-type PB1 binding to MEK5, inhibitors, confirmation, biochemical, bead multiplex flow cytometry, single concentration, wildtype; Alexa488-MEK5 binding to MEKK3; stronger effect = lower value; 5,900 tested, 1.8% active; shares compounds with MEKK3 PB1 HTS; binding response (% of control), % at 10 µM;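 active means binding response below 72% of control, or above a set upper limit, though filed actives all read lower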;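 further: 100% = DMSO only wells and 0% = binding blocked by excess unlabeled MEK5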
* = called active by the depositor; · = no result given; [ ] = dose if it differs, or a comment. An excerpt weighted towards active compounds, which were near 2.6% of everything screened.

SMILES | MEKK2mut PB1 HTS | MEKK2wt PB1 HTS | Lipid droplet | MEKK3 PB1 HTS | MEKK2wt confirm | MEKK2mut-MEK5 | MEKK3-MEK5 inh
COc1ccc(-c2nc(-c3ccccc3)nc(N3CCN(C)CC3)c2C#N)cc1 | 6.0 | 152.0* | · | 105.0 | 154.0 | 28.0 | 107.0
CNC(=O)N(O)C1N(NC(=O)Nc2cccc3ccccc23)C(=S)SC1(C)C (configuration not stated) | 1.0 | 105.0 | 17.6 | 132.0* | 101.0 | 3.0 | 100.0
OC(CN1CCNCC1)Cn1ccc2ccccc21 (configuration not stated) | 35.0* | 153.0 | 2.0 | 107.0 | 156.0 | 33.0 | 105.0
N#C/C(=C\C=C\c1ccccc1[N+](=O)[O-])c1nc(-c2ccc3c(c2)OCO3)cs1 | 30.0* | 24.0* | 0.4 | 104.0 | 93.0 | -4.0 | 96.0
c1ccc(CCNc2ccnc3cc4ccccc4cc23)cc1 | 97.0* | 210.0* | -8.5 | 104.0 | 202.0 | 58.0 | 103.0
CCOc1cc(C(=S)N2CCCCC2)ccc1OCC(=O)NCc1ccccc1 | -8.0 | 87.0 | 15.8 | 75.0*[inhibitor] | 107.0 | 7.0 | 106.0
CC1CCN(Cc2ccc(-c3nnn(CC(=O)Nc4ccccc4Cl)n3)cc2)CC1 | -3.0 | 108.0 | -9.0 | 103.0 | · | · | ·
Oc1[nH]c2ccccc2c1N=NC(=S)NCCc1ccccc1 | 0.0 | 102.0 | -1.9 | 130.0* | 94.0 | -7.0 | 96.0
O=S(=O)(c1ccc(F)c(F)c1)N1CCN(Cc2ccc3c(c2)OCO3)CC1 | 15.0 | 116.0 | · | 116.0 | · | · | ·
O=C(CCC(=O)Nc1ccc(F)cc1)N/N=C/c1ccccc1O | 5.0 | 124.0 | 10.5 | 149.0* | 106.0 | 8.0 | 107.0
COc1ccc(Cl)cc1C(=O)NNC1CC(=O)N(Cc2ccc(Cl)cc2)C1=O (configuration not stated) | 0.0 | 103.0 | -2.8 | 105.0 | · | · | ·
O=C(/C=C/c1ccc(F)cc1)Nc1cc(S(=O)(=O)N2CCOCC2)ccc1N1CCCC1 | 9.0 | 88.0 | 4.3 | 101.0 | · | · | ·
CN1C/C(=C\c2ccc(N3CCOCC3)cc2)C(=O)/C(=C/c2ccc(N3CCOCC3)cc2)C1 | -4.0 | 81.0 | -4.8 | 89.0 | · | · | ·
O=C(NCCc1ccc2c(c1)OCO2)C1CCN(S(=O)(=O)c2ccc(Cl)cc2)CC1 | 2.0 | 103.0 | · | 101.0 | · | · | ·
O=C(Nc1ccccc1)c1nccn1Cc1ccc(F)cc1 | 7.0 | 104.0 | 7.3 | 111.0 | · | · | ·
CC1CCN(S(=O)(=O)N2CCC(C(=O)NCCC3=CCCCC3)CC2)CC1 | -23.0 | 70.0 | -1.8 | 70.0*[inhibitor] | 101.0 | 2.0 | 107.0
COc1ccc2c(c1OC)C(=O)N1C2SC(C)(C)[C@H]1C(=O)NC(C)C (some centres not stated) | 6.0 | 99.0 | 6.7 | 102.0 | · | · | ·
O=C(NCCc1ccccc1Cl)c1cc(COc2ccc(F)cc2F)on1 | 2.0 | 104.0 | -9.4 | 106.0 | · | · | ·
CCCCOc1ccc(Cl)cc1Nc1nc(NCCO)nc(N2CCCC2)n1 | 9.0 | 141.0* | · | 110.0 | 112.0 | 3.0 | 99.0
O=S(=O)(c1ccc2ccccc2c1)N1CCCOC1 | 0.0 | 105.0 | · | 101.0 | · | · | ·
CN(C(=O)COC(=O)c1ccc2[nH]c3c(c2c1)CCCC3)C1CCS(=O)(=O)C1 (configuration not stated) | -1.0 | 105.0 | 0.5 | 107.0 | · | · | ·
CCC(C)Oc1cc(-c2ccnc(Nc3cccc(Cl)c3)n2)ccn1 (configuration not stated) | 4.0 | 94.0 | -9.6 | 105.0 | · | · | ·
COc1ccc(NC(=O)CC(CC(=O)O)c2cc(OC)c(OC)c(OC)c2)cc1 (configuration not stated) | -15.0 | 90.0 | · | 90.0 | · | · | ·
Cc1nc(CCN2C(=O)c3ccccc3C2=O)n[nH]1 | 1.0 | 100.0 | 11.6 | 98.0 | · | · | ·
CC(Cc1ccccc1)NC(=O)/C=C/c1ccc([N+](=O)[O-])cc1 (configuration not stated) | 1.0 | 108.0 | 1.2 | 150.0* | 101.0 | -2.0 | 102.0
SMILES | MEKK2mut PB1 HTS | MEKK2wt PB1 HTS | Lipid droplet | MEKK3 PB1 HTS | MEKK2wt confirm | MEKK2mut-MEK5 | MEKK3-MEK5 inh
C#CCOCCOCCOCCNc1nc(N2CCN(C(=O)[C@H]([C@@H](C)CC)n3cc([C@@H](N)Cc4ccc(O)cc4)nn3)CC2)nc(N2CCN(C(=O)[C@H]([C@@H](C)CC)n3cc([C@@H](N)CC(C)C)nn3)CC2)n1 | 20.0 | 139.0* | -1.2 | 94.0 | 134.0 | 19.0 | 101.0
CN(C(=O)c1ccc2c(=O)n3c(nc2c1)CCCCC3)c1cccc(Cl)c1 | 6.0 | 106.0 | -2.3 | 101.0 | · | · | ·
COc1ccc(C(=O)CN2C(=O)NC3(CCCCC3)C2=O)cc1OC | 7.0 | 125.0 | -8.1 | 146.0* | 102.0 | 7.0 | 106.0
C#CCOCCOCCOCCNc1nc(N2CCN(C(=O)[C@H](CCCCN)n3cc([C@@H](N)CO)nn3)CC2)nc(N2CCN(C(=O)[C@H](Cc3cc4ccccc4[nH]3)n3cc([C@@H](N)CO)nn3)CC2)n1 | 1.0 | 139.0* | 7.4 | 107.0 | 114.0 | 8.0 | 102.0
CCOC(=O)c1cc(C#N)c(N2CCN(C)CC2)nc1-c1ccccc1 | -2.0 | 104.0 | -3.2 | 106.0 | · | · | ·
O=CN1CCN(C(=O)COc2ccc(Cl)cc2Br)CC1 | 0.0 | 108.0 | -53.9 | 149.0* | 98.0 | -3.0 | 101.0
CCOC(=O)C1CCN(CC(O)COc2ccc(C(C)(C)C)cc2)CC1 (configuration not stated) | 1.0 | 104.0 | · | 98.0 | · | · | ·
CC1=CC(=O)c2ccccc2C1=O | -2.0 | 103.0 | 0.0 | 82.0 | · | · | ·
CCCCCCCCNC1=CC(=O)CC(C)(C)C1 | 2.0 | 96.0 | 1.9 | 97.0 | · | · | ·
N=C1/C(=C/c2cccn2Cc2ccc(Cl)cc2)C(=O)N=C2SC=CN12 | -1.0 | 107.0 | -19.3 | 129.0* | 112.0 | 5.0 | 109.0
Cc1ccc(CSc2cc(C)[nH]c(=O)n2)cc1 | 2.0 | 102.0 | 20.2 | 102.0 | · | · | ·
O=[N+]([O-])c1cc(/C=N/Nc2nc3ccccc3[nH]2)c(O)cc1O | 0.0 | 104.0 | 2.1 | 132.0* | 98.0 | 2.0 | 103.0
CSc1ccc(-c2sc(Nc3ccccc3)n[n+]2-c2ccc(F)cc2)cc1 | 28.0* | 139.0* | -11.3 | 109.0 | 128.0 | 12.0 | 111.0
O=C(CSc1ccc(-c2ccco2)nn1)Nc1ccccc1 | -2.0 | 100.0 | 2.8 | 109.0 | · | · | ·
COc1ccc(Nc2ccc(C(N)=O)cc2[N+](=O)[O-])cc1 | -3.0 | 84.0 | -2.0 | 57.0*[inhibitor] | 103.0 | 5.0 | 105.0
